Experimental data reported in ChEMBL document CHEMBL1132570, “Synthesis of cytotoxic indenoisoquinoline topoisomerase I poisons” (1999).
One block for each compound: values may come before it.

What was measured:
[1] = tested on: DU-145; assay: Cytotoxicity against prostate DU-145 human cancer cell line.; type: functional
Method in brief: (§1)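 GI50 = concentration giving 50% growth inhibition, from a screen of about 55 human cancer cell lines over a 10^-8 to 10^-4 M test range. Values come from two determinations where a population standard deviation is shown, otherwise from single determinations.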

[2] = tested on: HCT-116; assay: Cytotoxicity against colon HCT116 human cancer cell line.; type: functional; method in brief: as §1
[3] = tested on: MDA-MB-435; assay: In vitro cytotoxicity against MDA-MB-435 (Human breast cancer) cell line.; type: functional; method in brief: as §1
[4] = molecular target: T1, DNA topoisomerase 1 (Homo sapiens) (UniProt P11387); assay: The activity was examined against DNA topoisomerase I mediated DNA cleavage using 3''-End-labelled 161 BP plasmid DNA. + indicates between 20 and 50% of the activity of 1 uM camptothecin
T1 sequence (whole entry): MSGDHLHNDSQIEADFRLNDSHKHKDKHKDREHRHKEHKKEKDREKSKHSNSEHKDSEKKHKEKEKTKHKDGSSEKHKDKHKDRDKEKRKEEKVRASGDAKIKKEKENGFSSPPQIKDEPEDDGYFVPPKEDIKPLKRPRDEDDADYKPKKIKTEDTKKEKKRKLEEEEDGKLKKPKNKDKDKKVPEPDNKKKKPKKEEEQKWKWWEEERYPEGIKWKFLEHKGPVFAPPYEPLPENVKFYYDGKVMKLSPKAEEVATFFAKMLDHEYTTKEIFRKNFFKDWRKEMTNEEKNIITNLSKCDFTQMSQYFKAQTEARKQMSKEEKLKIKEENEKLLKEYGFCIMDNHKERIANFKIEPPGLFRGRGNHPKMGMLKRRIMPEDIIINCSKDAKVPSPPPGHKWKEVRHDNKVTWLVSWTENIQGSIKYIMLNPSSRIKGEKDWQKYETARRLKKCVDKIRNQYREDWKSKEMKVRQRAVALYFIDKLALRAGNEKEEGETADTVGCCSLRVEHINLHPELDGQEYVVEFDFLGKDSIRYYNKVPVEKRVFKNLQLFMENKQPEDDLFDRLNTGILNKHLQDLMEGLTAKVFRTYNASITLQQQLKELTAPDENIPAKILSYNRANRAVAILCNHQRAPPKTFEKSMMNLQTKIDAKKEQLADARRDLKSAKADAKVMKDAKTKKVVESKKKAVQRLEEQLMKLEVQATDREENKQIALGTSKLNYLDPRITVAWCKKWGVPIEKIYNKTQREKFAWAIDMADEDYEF
Method in brief: (§2)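 A 161 bp PvuII–HindIII fragment of pBluescript SK(–) was 3'-end-labeled at the HindIII site with [α-32P]dCTP by Klenow fill-in. About 50 000 dpm per reaction was incubated with top1 and drug (0.1–300 μM) at 30 °C for 30 min, then stopped with 0.5% SDS (final). Products were run on 16% polyacrylamide/7 M urea gels at 51 °C and imaged by phosphorimager.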

[5] = tested on: HOP-62; assay: Cytotoxicity against lung HOP-62 human cancer cell line.; type: functional; method in brief: as §1
[6] = tested on: UACC-62; assay: In vitro cytotoxicity against UACC-62 (Human melanoma) cell line.; type: functional; method in brief: as §1
[7] = tested on: OVCAR-3; assay: Cytotoxicity against ovarian OVCAR-3 human cancer cell line.; type: functional; method in brief: as §1
[8] = tested on: SF-539; assay: Compound was tested for its cytotoxicity against CNS SF-539 Human cancer cell line; type: functional; method in brief: as §1
[9] = tested on: SN12C; assay: In vitro cytotoxicity against SN12C (Human renal cancer) cell line.; type: functional; method in brief: as §1
[10] = molecular target: T1, DNA topoisomerase 1 (Homo sapiens); assay: The activity was examined against DNA topoisomerase I mediated DNA cleavage using 3'-End-labelled 161 BP plasmid DNA. 0 indicates inactive; method in brief: as §2
[11] = molecular target: T1, DNA topoisomerase 1 (Homo sapiens); assay: The activity was examined against DNA topoisomerase I mediated DNA cleavage using 3'-End-labelled 161 BP plasmid DNA.0 indicates inactive; method in brief: as §2
[12] = tested on: SF-539; assay: Compound was tested for its cytotoxicity against CNS SF-539 cell line; type: functional; conditions: Homo sapiens; method in brief: as §1
[13] = tested on: MDA-MB-435; assay: Compound was tested for its cytotoxicity against breast MDA-MB-435 Human cancer cell line; type: functional; method in brief: as §1
[14] = molecular target: T1, DNA topoisomerase 1 (Homo sapiens); assay: The activity was examined against DNA topoisomerase I mediated DNA cleavage using 3''-End-labelled 161 BP plasmid DNA. +/- indicates less than 20% of the activity 0f 1 uM camptothecin; method in brief: as §2
[15] = molecular target: T1, DNA topoisomerase 1 (Homo sapiens); assay: The activity was examined against DNA topoisomerase I mediated DNA cleavage using 3''-End-labelled 161 BP plasmid DNA.+ indicates between 20 and 50% of the activity of 1 uM camptothecin; method in brief: as §2
[16] = molecular target: T1, DNA topoisomerase 1 (Homo sapiens); assay: The activity was examined against DNA topoisomerase I mediated DNA cleavage using 3''-End-labelled 161 BP plasmid DNA; +/- less than 20% of the activity of 1 uM camptothecin; method in brief: as §2

Compound: COc1cc2c3c(n(CCCCO)c(=O)c2cc1OC)-c1cc2c(cc1C3=O)OCO2
GI50 [1]: 0.36 µM
GI50 [2]: 1.4 µM
GI50 [3]: 10 µM
Top1 cleavage activity [4]: 20-50% of the activity of 1 uM camptothecin
GI50 [5]: 0.7 µM
GI50 [6]: 0.99 µM
GI50 [7]: 3.7 µM

Top1 cleavage activity [10]: 0
Compound: CCN1Cc2cc(OC)c(OC)cc2[C@@H]2[C@H]1c1cc3c(cc1[C@@H]2O)OCO3
GI50 [1]: 41 µM
GI50 [2]: 35 µM
GI50 [3]: 25 µM
GI50 [5]: 30 µM
GI50 [8]: 50 µM
GI50 [9]: 26 µM
GI50 [7]: 24 µM

Top1 cleavage activity [11]: 0
Compound: COc1cc2c3c(n(C)c(=O)c2cc1OC)-c1cc(OCc2ccccc2)c(OCc2ccccc2)cc1C3=O
GI50 [1]: > 100 µM
GI50 [2]: 80 µM
GI50 [3]: > 100 µM
GI50 [5]: 46 µM
GI50 [8]: 39 µM
GI50 [9]: > 100 µM
GI50 [6]: > 100 µM
GI50 [7]: 58 µM

Top1 cleavage activity [10]: 0
Compound: COC(=O)Cn1c2c(c3ccccc3c1=O)C(=O)c1ccccc1-2
GI50 [1]: > 100 µM
GI50 [3]: > 100 µM
GI50 [8]: > 100 µM
GI50 [9]: > 100 µM
GI50 [6]: > 100 µM
GI50 [7]: > 100 µM

Top1 cleavage activity [10]: 0
Compound: O=C1c2ccccc2-c2c1c1ccccc1c(=O)n2C1CC1
GI50 [1]: > 100 µM
GI50 [2]: > 100 µM
GI50 [12]: > 100 µM
GI50 [5]: 61 µM
GI50 [9]: > 100 µM
GI50 [6]: 84 µM
GI50 [7]: > 100 µM
GI50 [13]: > 100 µM

Top1 cleavage activity [10]: 0
Compound: C=CCN1C(=O)c2cc(OC)c(OC)cc2[C@H]2C(=O)c3cc4c(cc3[C@H]21)OCO4
GI50 [1]: 0.77 µM
GI50 [2]: 0.34 µM
GI50 [5]: 0.36 µM
GI50 [6]: 0.38 µM
GI50 [7]: 1.78 µM
GI50 [13]: 1.4 µM

Top1 cleavage activity [14]: +/-
Compound: COc1cc2c(cc1OC)[C@H]1C(=O)c3cc(OS(C)(=O)=O)c(OC)cc3[C@H]1N(C)C2=O

Top1 cleavage activity [10]: 0
Compound: CCn1c2c(c3ccccc3c1=O)C(=O)c1ccccc1-2

Compound: C=CCn1c2c(c3cc(OC)c(OC)cc3c1=O)C(=O)c1cc3c(cc1-2)OCO3
GI50 [1]: 3.2 µM
GI50 [2]: 2.3 µM
GI50 [3]: 5.2 µM
GI50 [5]: 3.4 µM
GI50 [8]: 2.2 µM
GI50 [9]: 2.6 µM
GI50 [7]: 6.6 µM
Top1 cleavage activity [15]: 20-50% of the activity of 1 uM camptothecin

Top1 cleavage activity [10]: 0
Compound: O=C1c2ccccc2-c2oc(=O)c3ccccc3c21
GI50 [1]: > 100 µM
GI50 [2]: > 100 µM
GI50 [3]: > 100 µM
GI50 [5]: > 100 µM
GI50 [8]: > 100 µM
GI50 [9]: > 100 µM
GI50 [6]: > 100 µM
GI50 [7]: > 100 µM

Top1 cleavage activity [10]: 0
Compound: CCCn1c2c(c3ccccc3c1=O)C(=O)c1ccccc1-2

Compound: COc1cc2c3c(n(CCCCCO)c(=O)c2cc1OC)-c1cc2c(cc1C3=O)OCO2
GI50 [1]: 5.1 µM
GI50 [2]: > 100 µM
GI50 [3]: > 100 µM
Top1 cleavage activity [4]: 20-50% of the activity of 1 uM camptothecin
GI50 [5]: 8.7 µM
GI50 [6]: > 100 µM
GI50 [7]: > 100 µM

Top1 cleavage activity [16]: +/-
Compound: COc1cc2c3c(n(Cc4ccccc4)c(=O)c2cc1OC)-c1cc2c(cc1C3=O)OCO2
GI50 [1]: 4 µM
GI50 [2]: > 100 µM
GI50 [3]: > 100 µM
GI50 [5]: 12 µM
GI50 [6]: 50 µM
GI50 [7]: > 100 µM
